In ChEMBL document CHEMBL4689842, “EUbOPEN Chemogenomics Library wave 1” (2021):

Tested on: Fibroblast
Test: Multiplex assay against human fibroblast
Assay type: toxicity, cell-based
Summary of the method: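 Hoechst33342, BioTracker Green Microtubule Cytoskeleton Dye, MitoTracker Red and Annexin V Alexa Fluor 680 were added to live cells at seeding, and imaging on a CQ1 microscope at 37°C and 5% CO2 followed compound addition. Gating by CellPathfinder machine learning separated cells into Hoechst high-intensity objects or normal cells, then normal cells into healthy, pyknosed or fragmented nuclei, then pyknosed cells into mitotic or apoptotic. Per cents of healthy-nucleus cells are reported for the tubulin, mitochondrial-mass and membrane-permeability phenotypes.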

[1] = 12 h, 1 µM, compound concentration 1 uM, replicate 1
[2] = 12 h, 1 µM, compound concentration 1 uM, replicate 2
[3] = 12 h, 10 µM, compound concentration 10 uM, replicate 1
[4] = 12 h, 10 µM, compound concentration 10 uM, replicate 2
[5] = 24 h, 1 µM, compound concentration 1 uM, replicate 1
[6] = 24 h, 1 µM, compound concentration 1 uM, replicate 2
[7] = 24 h, 10 µM, compound concentration 10 uM, replicate 1
[8] = 24 h, 10 µM, compound concentration 10 uM, replicate 2
[9] = 48 h, 1 µM, compound concentration 1 uM, replicate 1
[10] = 48 h, 1 µM, compound concentration 1 uM, replicate 2
[11] = 48 h, 10 µM, compound concentration 10 uM, replicate 1
[12] = 48 h, 10 µM, compound concentration 10 uM, replicate 2

In the case of `CCc1cc2c(cc1CC)CC(NC[C@H](O)c1ccc(O)c3[nH]c(=O)ccc13)C2` [INDACATEROL], the “Population Apoptotic (%)” value [1] is reported as 57%, the “Population Fragmented Nuclei (%)” value [1] is reported as 22% and the “Population Healthy Nuclei (%)” value [1] is reported as 53%. The “Population Hoechst High Intensity Objects (%)” value [1] was 9%, the “Population Membrane Permeable-Phenotype (%)” value [1] was 21% and the “Population Mitochondria Different-Phenotype (%)” value [1] was 10%. For the same compound, the “Population Mitotic Cells (%)” value [1] was 42%, the “Population Normal (%)” value [1] was 90% and the “Population Pyknosed Nuclei (%)” value [1] was 23%. The “Population Tubulin-Different-Phenotype (%)” value [1] was 35%, the “Total Cell Count” value [1] was 187 and the “Population Apoptotic (%)” value [2] was 33%. For the same compound, the “Population Fragmented Nuclei (%)” value [2] was 3%, the “Population Healthy Nuclei (%)” value [2] was 92% and the “Population Hoechst High Intensity Objects (%)” value [2] was 7%. For the same compound, the “Population Membrane Permeable-Phenotype (%)” value [2] was 1%, the “Population Mitochondria Different-Phenotype (%)” value [2] was 11% and the “Population Mitotic Cells (%)” value [2] was 66%. For the same compound, the “Population Normal (%)” value [2] was 92%, the “Population Pyknosed Nuclei (%)” value [2] was 4% and the “Population Tubulin-Different-Phenotype (%)” value [2] was 14%. For the same compound, the “Total Cell Count” value [2] was 71, the “Population Apoptotic (%)” value [3] was 71% and the “Population Fragmented Nuclei (%)” value [3] was 35%. The “Population Healthy Nuclei (%)” value [3] was 45%, the “Population Hoechst High Intensity Objects (%)” value [3] was 22% and the “Population Membrane Permeable-Phenotype (%)” value [3] was 1%. For the same compound, the “Population Mitochondria Different-Phenotype (%)” value [3] was 43%, the “Population Mitotic Cells (%)” value [3] was 28% and the “Population Normal (%)” value [3] was 77%. For the same compound, the “Population Pyknosed Nuclei (%)” value [3] was 19%, the “Population Tubulin-Different-Phenotype (%)” value [3] was 74% and the “Total Cell Count” value [3] was 230. The “Population Apoptotic (%)” value [4] was 68%, the “Population Fragmented Nuclei (%)” value [4] was 15% and the “Population Healthy Nuclei (%)” value [4] was 64%. For the same compound, the “Population Hoechst High Intensity Objects (%)” value [4] was 6%, the “Population Membrane Permeable-Phenotype (%)” value [4] was 23% and the “Population Mitochondria Different-Phenotype (%)” value [4] was 98%. The “Population Mitotic Cells (%)” value [4] was 31%, the “Population Normal (%)” value [4] was 93% and the “Population Tubulin-Different-Phenotype (%)” value [4] was 88%. For the same compound, the “Total Cell Count” value [4] was 71, the “Population Apoptotic (%)” value [5] was 69% and the “Population Fragmented Nuclei (%)” value [5] was 23%. The “Population Healthy Nuclei (%)” value [5] was 62%, the “Population Hoechst High Intensity Objects (%)” value [5] was 10% and the “Population Membrane Permeable-Phenotype (%)” value [5] was 18%. For the same compound, the “Population Mitochondria Different-Phenotype (%)” value [5] was 5%, the “Population Mitotic Cells (%)” value [5] was 30% and the “Population Normal (%)” value [5] was 89%. The “Population Pyknosed Nuclei (%)” value [5] was 13%, the “Population Tubulin-Different-Phenotype (%)” value [5] was 36% and the “Total Cell Count” value [5] was 184. The “Population Apoptotic (%)” value [6] was 14%, the “Population Fragmented Nuclei (%)” value [6] was 4% and the “Population Healthy Nuclei (%)” value [6] was 86%. For the same compound, the “Population Hoechst High Intensity Objects (%)” value [6] was 3%, the “Population Membrane Permeable-Phenotype (%)” value [6] was 0% and the “Population Mitochondria Different-Phenotype (%)” value [6] was 10%. For the same compound, the “Population Mitotic Cells (%)” value [6] was 85%, the “Population Normal (%)” value [6] was 96% and the “Population Pyknosed Nuclei (%)” value [6] was 9%. For the same compound, the “Population Tubulin-Different-Phenotype (%)” value [6] was 12%, the “Total Cell Count” value [6] was 73 and the “Population Apoptotic (%)” value [7] was 71%. For the same compound, the “Population Fragmented Nuclei (%)” value [7] was 30%, the “Population Healthy Nuclei (%)” value [7] was 49% and the “Population Hoechst High Intensity Objects (%)” value [7] was 33%. The “Population Membrane Permeable-Phenotype (%)” value [7] was 5%, the “Population Mitochondria Different-Phenotype (%)” value [7] was 55% and the “Population Mitotic Cells (%)” value [7] was 28%. For the same compound, the “Population Normal (%)” value [7] was 66%, the “Population Pyknosed Nuclei (%)” value [7] was 19% and the “Population Tubulin-Different-Phenotype (%)” value [7] was 77%. The “Total Cell Count” value [7] was 243, the “Population Apoptotic (%)” value [8] was 89% and the “Population Fragmented Nuclei (%)” value [8] was 11%. The “Population Healthy Nuclei (%)” value [8] was 67%, the “Population Hoechst High Intensity Objects (%)” value [8] was 6% and the “Population Membrane Permeable-Phenotype (%)” value [8] was 59%. The “Population Mitochondria Different-Phenotype (%)” value [8] was 100%, the “Population Mitotic Cells (%)” value [8] was 10% and the “Population Normal (%)” value [8] was 93%. For the same compound, the “Population Pyknosed Nuclei (%)” value [8] was 20%, the “Population Tubulin-Different-Phenotype (%)” value [8] was 86% and the “Total Cell Count” value [8] was 78. For the same compound, the “Population Apoptotic (%)” value [9] was 30%, the “Population Fragmented Nuclei (%)” value [9] was 29% and the “Population Healthy Nuclei (%)” value [9] was 64%. For the same compound, the “Population Hoechst High Intensity Objects (%)” value [9] was 10%, the “Population Membrane Permeable-Phenotype (%)” value [9] was 20% and the “Population Mitochondria Different-Phenotype (%)” value [9] was 0%. For the same compound, the “Population Mitotic Cells (%)” value [9] was 69%, the “Population Normal (%)” value [9] was 89% and the “Population Pyknosed Nuclei (%)” value [9] was 6%. For the same compound, the “Population Tubulin-Different-Phenotype (%)” value [9] was 20%, the “Total Cell Count” value [9] was 222 and the “Population Apoptotic (%)” value [10] was 100%. The “Population Fragmented Nuclei (%)” value [10] was 37%, the “Population Healthy Nuclei (%)” value [10] was 60% and the “Population Hoechst High Intensity Objects (%)” value [10] was 15%. For the same compound, the “Population Membrane Permeable-Phenotype (%)” value [10] was 7%, the “Population Mitochondria Different-Phenotype (%)” value [10] was 4% and the “Population Mitotic Cells (%)” value [10] was 0%. The “Population Normal (%)” value [10] was 84%, the “Population Pyknosed Nuclei (%)” value [10] was 1% and the “Population Tubulin-Different-Phenotype (%)” value [10] was 35%. The “Total Cell Count” value [10] was 82, the “Population Apoptotic (%)” value [11] was 70% and the “Population Fragmented Nuclei (%)” value [11] was 38%. The “Population Healthy Nuclei (%)” value [11] was 46%, the “Population Hoechst High Intensity Objects (%)” value [11] was 51% and the “Population Membrane Permeable-Phenotype (%)” value [11] was 1%. The “Population Mitochondria Different-Phenotype (%)” value [11] was 54%, the “Population Mitotic Cells (%)” value [11] was 29% and the “Population Normal (%)” value [11] was 48%. The “Population Pyknosed Nuclei (%)” value [11] was 14%, the “Population Tubulin-Different-Phenotype (%)” value [11] was 67% and the “Total Cell Count” value [11] was 237. The “Population Apoptotic (%)” value [12] was 66%, the “Population Fragmented Nuclei (%)” value [12] was 52% and the “Population Healthy Nuclei (%)” value [12] was 44%. The “Population Hoechst High Intensity Objects (%)” value [12] was 37%, the “Population Membrane Permeable-Phenotype (%)” value [12] was 0% and the “Population Mitochondria Different-Phenotype (%)” value [12] was 28%. The “Population Mitotic Cells (%)” value [12] was 33%, the “Population Normal (%)” value [12] was 62% and the “Population Pyknosed Nuclei (%)” value [12] was 3%. The “Population Tubulin-Different-Phenotype (%)” value [12] was 61% and the “Total Cell Count” value [12] was 465.
